Test results reported in ChEMBL document CHEMBL3603823, “Ethylenedioxy homologs of N-methyl-(3,4-methylenedioxyphenyl)-2-aminopropane (MDMA) and its corresponding cathinone analog methylenedioxymethcathinone: Interactions with transporters for serotonin, dopamine, and norepinephrine” (Bioorg Med Chem, 2015).

Key:
Format in all cases: subcellular
[1] = target: Sodium-dependent serotonin transporter (Rattus norvegicus, UniProt P31652); assay: Binding affinity to SERT in Sprague-Dawley rat brain synaptosomes assessed as induction of [3H]5-HT release by liquid scintillation counting method
Sequence of Sodium-dependent serotonin transporter (P31652 whole entry): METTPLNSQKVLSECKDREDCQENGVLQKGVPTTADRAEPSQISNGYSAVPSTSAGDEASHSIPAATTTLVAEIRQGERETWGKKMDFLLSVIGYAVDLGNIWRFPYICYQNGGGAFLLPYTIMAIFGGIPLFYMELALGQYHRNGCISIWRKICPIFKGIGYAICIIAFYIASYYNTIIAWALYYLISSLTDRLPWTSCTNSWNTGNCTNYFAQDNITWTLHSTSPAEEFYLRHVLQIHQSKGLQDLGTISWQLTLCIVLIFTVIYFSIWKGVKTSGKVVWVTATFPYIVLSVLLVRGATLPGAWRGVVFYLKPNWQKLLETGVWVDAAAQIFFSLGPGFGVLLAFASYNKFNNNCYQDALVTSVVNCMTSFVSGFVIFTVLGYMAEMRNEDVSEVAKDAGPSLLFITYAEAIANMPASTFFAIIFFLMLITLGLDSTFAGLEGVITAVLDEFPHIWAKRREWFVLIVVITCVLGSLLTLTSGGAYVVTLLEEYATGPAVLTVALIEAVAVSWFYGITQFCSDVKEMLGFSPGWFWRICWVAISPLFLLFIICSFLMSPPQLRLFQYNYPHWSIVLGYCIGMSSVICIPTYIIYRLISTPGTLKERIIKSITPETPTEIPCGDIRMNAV
How it was run: (§1)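 Rat synaptosomes with 1 μM reserpine in all buffers; SERT and NET from whole brain minus caudate and cerebellum (900 μg/mL protein), DAT from caudate (90 μg/mL). Preloaded 1 h in Krebs-phosphate buffer with 5 nM [3H]5-HT (SERT) or 9 nM [3H]MPP+ (NET, DAT), with unlabeled blockers of competing transporters. Eight-point curves, 10–10,000 nM, triplicate, 3 occasions. Filtration, scintillation counting; EC50 by non-linear regression.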

[2] = Binding affinity to NET in Sprague-Dawley rat brain synaptosomes assessed as induction of [3H]MPP+ release by liquid scintillation counting method; how it was run: as §1
[3] = species on record: Rattus norvegicus; assay: Binding affinity to NET in Sprague-Dawley rat brain synaptosomes assessed as induction of [3H]MPP+ release by liquid scintillation counting method relative to control
How it was run: (§2)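 Release measured in rat synaptosomes preloaded 1 h with 5 nM [3H]5-HT (SERT) or 9 nM [3H]MPP+ (NET, DAT), with reserpine and unlabeled blockers; test drug 10–10,000 nM. Efficacy is % of maximal release, defined as release by tyramine: 100 μM for SERT, 10 μM for DAT and NET. Filtration and scintillation counting; n = 3–4 experiments in triplicate.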

[4] = target: Sodium-dependent serotonin transporter (Rattus norvegicus) (UniProt P31652); assay: Binding affinity to SERT in Sprague-Dawley rat brain synaptosomes assessed as induction of [3H]5-HT release by liquid scintillation counting method relative to control; how it was run: as §2
Sequence of Sodium-dependent serotonin transporter (Rattus norvegicus) (P31652 whole entry): as above

[5] = target: Sodium-dependent dopamine transporter (Rattus norvegicus, UniProt P23977); assay: Binding affinity to DAT in Sprague-Dawley rat brain synaptosomes assessed as induction of [3H]MPP+ release by liquid scintillation counting method; how it was run: as §1
Sequence of Sodium-dependent dopamine transporter (P23977 whole entry): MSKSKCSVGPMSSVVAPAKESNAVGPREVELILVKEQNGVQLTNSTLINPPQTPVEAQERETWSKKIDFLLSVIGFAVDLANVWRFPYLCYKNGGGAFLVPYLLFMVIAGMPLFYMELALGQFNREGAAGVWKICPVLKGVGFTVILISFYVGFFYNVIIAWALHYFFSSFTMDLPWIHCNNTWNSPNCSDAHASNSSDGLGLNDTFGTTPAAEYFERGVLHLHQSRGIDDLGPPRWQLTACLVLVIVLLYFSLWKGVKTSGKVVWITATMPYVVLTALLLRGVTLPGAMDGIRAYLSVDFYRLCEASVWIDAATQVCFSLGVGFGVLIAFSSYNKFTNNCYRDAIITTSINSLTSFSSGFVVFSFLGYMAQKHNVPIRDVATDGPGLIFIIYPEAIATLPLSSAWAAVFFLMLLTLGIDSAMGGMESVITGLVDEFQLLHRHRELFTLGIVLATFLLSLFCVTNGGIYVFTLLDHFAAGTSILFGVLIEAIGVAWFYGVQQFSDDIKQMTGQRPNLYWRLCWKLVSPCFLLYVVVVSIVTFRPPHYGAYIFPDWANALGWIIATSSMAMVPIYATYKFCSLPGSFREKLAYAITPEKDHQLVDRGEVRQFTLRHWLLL

[6] = target: Sodium-dependent dopamine transporter (Rattus norvegicus) (UniProt P23977); assay: Binding affinity to DAT in Sprague-Dawley rat brain synaptosomes assessed as induction of [3H]MPP+ release by liquid scintillation counting method relative to control; how it was run: as §2
Sequence of Sodium-dependent dopamine transporter (Rattus norvegicus) (P23977 whole entry): as above

[7] = species on record: Rattus norvegicus; assay: Selectivity index, ratio of EC50 for DAT in Sprague-Dawley rat brain synaptosomes to EC50 for SERT in Sprague-Dawley rat brain synaptosomes
[8] = species on record: Rattus norvegicus; assay: Selectivity index, ratio of EC50 for NET in Sprague-Dawley rat brain synaptosomes to EC50 for SERT in Sprague-Dawley rat brain synaptosomes

`CN[C@@H](C)Cc1ccc2c(c1)OCCO2` gave an EC50 [1] of 91 nM, an EC50 [2] of 239 nM and a %max [3] of 94%. It also gave a %max [4] of 96%, an EC50 [5] of 276 nM and a %max [6] of 103%.

In the case of `CN[C@H](C)Cc1ccc2c(c1)OCCO2`, the EC50 [1] is reported as 573 nM, the EC50 [2] is reported as 1950 nM and the %max [3] is reported as 85%. It also gave a %max [4] of 97%, an EC50 [5] of 14600 nM and a %max [6] of 106%.

Compound `CNC(C)Cc1ccc2c(c1)OCCO2` (racemic) has a Ratio EC50 [7] of 6, an EC50 [1] of 117 nM and a Ratio EC50 [8] of 3. For the same compound, the EC50 [2] was 325 nM, the %max [3] was 91% and the %max [4] was 102%. The EC50 [5] was 597 nM and the %max [6] was 108%.

For `CNC(C)C(=O)c1ccc2c(c1)OCCO2` (racemic), the EC50 [1] was 347 nM, the EC50 [2] was 327 nM and the %max [3] was 84%. The %max [4] was 105%, the EC50 [5] was 496 nM and the %max [6] was 105%.

`CNC(C)C(=O)c1ccc2c(c1)OCO2` (racemic) [METHYLONE] showed an EC50 [1] of 242 nM, an EC50 [2] of 152 nM and an EC50 [5] of 133 nM.

Work on `CNC(C)Cc1ccc2c(c1)OCO2` (racemic) [MIDOMAFETAMINE] yielded an EC50 [1] of 61 nM, an EC50 [2] of 72 nM and a %max [3] of 95%. It also gave a %max [4] of 98%, an EC50 [5] of 75 nM and a %max [6] of 99%.
